We go through eleven compounds from ChEMBL document CHEMBL1149444, “Discovery of imidazo[1,2-b][1,2,4]triazines as GABA(A) alpha2/3 subtype selective agonists for the treatment of anxiety” (J Med Chem, 2006).

The structures appear in SMILES notation.

Series [1] deals with T1, GABA-A receptor; alpha-2/beta-3/gamma-2 (Homo sapiens, UniProt P18507+P28472+P47869).
T1 sequence (P18507 whole entry): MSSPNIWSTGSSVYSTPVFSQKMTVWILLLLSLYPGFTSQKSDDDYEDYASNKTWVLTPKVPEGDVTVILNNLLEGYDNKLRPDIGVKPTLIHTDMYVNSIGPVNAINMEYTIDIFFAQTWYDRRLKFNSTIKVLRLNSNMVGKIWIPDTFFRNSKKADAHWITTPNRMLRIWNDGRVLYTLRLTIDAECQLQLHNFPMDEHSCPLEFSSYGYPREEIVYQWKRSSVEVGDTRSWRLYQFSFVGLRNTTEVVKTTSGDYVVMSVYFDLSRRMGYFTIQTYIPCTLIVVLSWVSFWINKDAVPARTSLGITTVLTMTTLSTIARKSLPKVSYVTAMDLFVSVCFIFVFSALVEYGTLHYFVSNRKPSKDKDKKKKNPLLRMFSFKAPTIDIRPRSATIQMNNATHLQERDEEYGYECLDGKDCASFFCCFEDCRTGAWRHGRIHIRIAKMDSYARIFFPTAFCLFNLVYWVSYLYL
T1 sequence (P28472 whole entry): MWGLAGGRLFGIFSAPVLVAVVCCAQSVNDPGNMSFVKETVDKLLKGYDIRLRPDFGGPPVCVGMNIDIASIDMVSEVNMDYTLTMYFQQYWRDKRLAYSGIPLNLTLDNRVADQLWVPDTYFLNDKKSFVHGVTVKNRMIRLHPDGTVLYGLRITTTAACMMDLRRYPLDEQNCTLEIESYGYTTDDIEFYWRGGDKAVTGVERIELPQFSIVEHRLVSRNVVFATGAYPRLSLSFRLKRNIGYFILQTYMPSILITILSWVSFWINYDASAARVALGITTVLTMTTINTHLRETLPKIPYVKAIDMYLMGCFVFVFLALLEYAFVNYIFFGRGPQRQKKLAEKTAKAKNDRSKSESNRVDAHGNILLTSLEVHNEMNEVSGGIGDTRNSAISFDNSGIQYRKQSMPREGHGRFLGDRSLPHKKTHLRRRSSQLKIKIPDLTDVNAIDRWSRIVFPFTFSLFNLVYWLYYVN
T1 sequence (P47869 whole entry): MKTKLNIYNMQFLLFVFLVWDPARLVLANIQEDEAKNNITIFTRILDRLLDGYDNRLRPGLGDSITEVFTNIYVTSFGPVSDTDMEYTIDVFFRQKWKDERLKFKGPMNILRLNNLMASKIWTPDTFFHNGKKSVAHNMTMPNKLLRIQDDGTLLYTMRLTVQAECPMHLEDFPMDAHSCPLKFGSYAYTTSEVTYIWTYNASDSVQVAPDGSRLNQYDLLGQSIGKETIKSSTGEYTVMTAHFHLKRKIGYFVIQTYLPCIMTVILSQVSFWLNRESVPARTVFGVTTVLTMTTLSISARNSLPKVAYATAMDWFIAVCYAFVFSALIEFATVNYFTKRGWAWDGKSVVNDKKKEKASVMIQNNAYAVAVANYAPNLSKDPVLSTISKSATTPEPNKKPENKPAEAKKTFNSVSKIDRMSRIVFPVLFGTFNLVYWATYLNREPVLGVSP
The series is described as follows: Displacement of [3H] Ro15-1788 from recombinant human GABAA alpha2 receptor plus beta-3-gamma-2 expressed in L(tk-) cells. Type of series: cell-based. Background: In a radioligand displacement assay an active substance lowers the binding of a labelled ligand.

In series [2] the target is T2, GABA-A receptor; alpha-3/beta-3/gamma-2 (Homo sapiens) (UniProt P18507+P28472+P34903). The series is described as follows: Efficacy against recombinant human GABAA alpha3 receptor plus beta-3-gamma-2 expressed in L(tk-) cells by whole cell patch clamp method relative to chlordiazepoxide. The class given is functional, cell-based. Put shortly: (§1)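 Whole-cell patch clamp on L(tk-) cells stably expressing the receptor (alpha plus beta3gamma2). GABA applied at an EC20-equivalent concentration. Modulation of the current measured with increasing test concentrations. Efficacy expressed relative to the maximal chlordiazepoxide response (set at 1.00) or as a percentage.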
For orientation: In patch-clamp work, channel activity is measured electrically.

The target of series [3] is T3, GABA-A receptor; alpha-1/beta-3/gamma-2 (Homo sapiens, UniProt P14867+P18507+P28472).
T3 sequence (P14867 whole entry): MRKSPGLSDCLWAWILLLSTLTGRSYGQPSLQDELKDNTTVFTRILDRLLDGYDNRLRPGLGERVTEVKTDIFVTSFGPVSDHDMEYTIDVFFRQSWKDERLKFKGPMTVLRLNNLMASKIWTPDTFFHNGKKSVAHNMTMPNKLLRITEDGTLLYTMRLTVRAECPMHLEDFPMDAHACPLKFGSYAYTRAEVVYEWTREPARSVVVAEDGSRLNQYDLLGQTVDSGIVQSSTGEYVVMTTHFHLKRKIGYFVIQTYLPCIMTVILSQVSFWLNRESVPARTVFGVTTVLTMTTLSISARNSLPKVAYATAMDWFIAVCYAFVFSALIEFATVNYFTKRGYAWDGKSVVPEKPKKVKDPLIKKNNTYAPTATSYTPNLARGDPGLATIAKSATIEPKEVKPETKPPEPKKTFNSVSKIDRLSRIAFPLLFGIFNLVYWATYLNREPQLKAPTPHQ
T3 sequence (P18507 whole entry): T1 sequence (P18507 whole entry)
T3 sequence (P28472 whole entry): T1 sequence (P28472 whole entry)
The series is described as follows: Displacement of [3H]Ro 15-1788 from recombinant human GABAA alpha-1 receptor plus beta3gamma2 expressed in L(tk-) cells. Type of series: cell-based.

The target of series [4] is T4, GABA-A receptor; alpha-1/beta-3/gamma-2 (Homo sapiens) (UniProt P14867+P18507+P28472). In words: Efficacy against recombinant human GABAA alpha1 receptor plus beta3gamma2 expressed in L(tk-) cells by whole cell patch clamp method relative to chlordiazepoxide. Type of series: functional, cell-based. Summed up:
as §1

Series [5] deals with T4, GABA-A receptor; alpha-1/beta-3/gamma-2 (Homo sapiens). The series is described as follows: Efficacy against recombinant human GABAA alpha-1 receptor plus beta3gamma2 expressed in L(tk-) cells by whole cell patch clamp method. The class given is functional, cell-based. Put shortly: as §1
Series [6] concerns the target T2, GABA-A receptor; alpha-3/beta-3/gamma-2 (Homo sapiens). In words: Efficacy against recombinant human GABAA alpha-3 receptor plus beta3gamma2 expressed in L(tk-) cells by modulation of chloride ion flux relative to chlordiazepoxide. Type of series: functional, cell-based. Summed up: (§2)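 Same L(tk-) lines expressing beta3gamma2 with alpha1 or alpha3. 36Cl ion flux evoked by an EC20-equivalent concentration of GABA, measured in the presence of about 1000 x Ki of test compound. Efficacy expressed relative to the maximal chlordiazepoxide response (1.00). Mean of at least seven independent experiments.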

Series [7] concerns the target T4, GABA-A receptor; alpha-1/beta-3/gamma-2 (Homo sapiens). The series is described as follows: Efficacy against recombinant human GABAA alpha1 receptor plus beta-3-gamma-2 expressed in L(tk-) cells by modulation of chloride ion flux relative to chlordiazepoxide. The class given is functional, cell-based. Summed up:
as §2

The nature of series [8]: Volume of distribution in rat at 1 mg/kg, iv or 1 mg/kg, po. The class given is ADME, organism-based. The note with it: in vivo, read-out: Vdss. Summed up: (§3)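 Rat pharmacokinetics after dosing at 1 mg/kg iv and 1 mg/kg po. Plasma clearance in mL/min/kg, half-life in h and volume of distribution in L/kg.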
Series [9] is described as follows: Half life in rat at 1 mg/kg, […] 1 mg/kg, po. The class given is ADME, organism-based. The note with it: in vivo. Summed up:
as §3

The nature of series [10]: Plasma clearance in rat at 1 mg/kg, iv or 1 mg/kg, po. Type of series: ADME, organism-based. Put shortly: as §3
Series [11] is described as follows: Oral bioavailability in rat at 1 mg/kg, iv or 1 mg/kg, po. The class given is ADME, organism-based. Conditions: in vivo. Put shortly: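 Pharmacokinetics in rat, dog or rhesus after 1 mg/kg iv and 1 mg/kg po dosing. Plasma clearance (mL/min/kg), half-life (h), volume of distribution (L/kg) and oral bioavailability (%) were derived.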

As a reminder, the Ki is a measure of affinity in units of concentration, obtained from inhibition or displacement. The term half-life denotes how long it takes for the measured level to halve. The term bioavailability denotes the share of a dose that reaches the circulation, judged against a reference dose that is usually intravenous. Read a high bioavailability as good availability.

As for `Cc1ccn2c(-c3cccc(-c4ccccc4C#N)c3)cnc2n1`, the Ki in series [1] and in [3] was 0.4 nM in each case. The results for the Efficacy in series [2] and in series [4] were 69% and 7%, respectively.

For `Cc1cnn2c(-c3cccc(-c4ccccc4C#N)c3)cnc2n1`, the Efficacy is -21% in [5] and 34% in series [2]. Besides, the Ki in series [1] came to 1.2 nM; in series [3] it was 1.5 nM.

As to `Cc1cnn2c(-c3cccc(-c4ccccc4C#N)c3)cnc2c1`, the figures for the inhibition constant Ki in [1] and in series [3] were 19 nM and 13 nM, respectively. The Efficacy was 26% in series [6] and -20% in series [7].

Take `CC(C)(O)c1cnn2c(-c3ccc(F)c(-c4ccc(F)cc4C#N)c3)cnc2n1`: the Efficacy in series [5] was -15%; in series [2], 43%. Further, the inhibition constant Ki is 2.1 nM in series [1] and 1.2 nM in series [3]. Moreover, the Vd in [8] came to 3.4 L/kg. The half-life in series [9] is 38 h. In series [10], this compound had a clearance of 1.1 mL/min/kg.

As to `N#Cc1cc(F)ccc1-c1cc(-c2cnc3nc(C(F)(F)F)cnn23)ccc1F`, the Efficacy is -13% in [5] and -6% in [2]. The inhibition constant (Ki) is 0.8 nM in series [1] and 0.25 nM in [3].

Turning to `CC(C)(O)c1cnn2c(-c3ccc(F)c(-c4c(F)cc(F)cc4C#N)c3)cnc2n1`, the Ki in series [1] came out at 1 nM; in series [3] it was 0.15 nM. For the same compound, the Vd in series [8] was found to be 5.8 L/kg. Moreover, the Efficacy in series [2] turned out to be 37%; in [4], 0%. In series [9], this compound showed a half-life of 69 h. In series [10], this compound showed a clearance of 1 mL/min/kg. In series [11], the bioavailability came to 64%.

`CN1C(=O)CN=C(c2ccccc2)c2cc(Cl)ccc21`: the Efficacy came to 80% in series [2] and 93% in [4].

With `CC(C)(O)c1ccn2c(-c3ccc(F)c(-c4cccnc4)c3)cnc2n1`, the inhibition constant Ki in [1] worked out at 4 nM. Moreover, in series [4], the Efficacy came out at 6%.

`Cc1ccn2c(-c3cccc(-c4ccccc4C#N)c3)cnc2c1`: the Efficacy was -10% in series [5] and 55% in [2]. Further, in series [1], the Ki came out at 3.7 nM.

For `CCO/N=C(\C)c1ccc2c(c1)ncn2-c1cccc(-c2cccnc2)c1`, the results for the Ki in series [1] and in [3] were 14 nM and 2 nM, respectively. Also, the Efficacy in series [2] stood at 99%; in series [4], 40%.

Consider `N#Cc1cc(F)ccc1-c1cc(-c2cnc3nc(C(F)(F)F)ccn23)ccc1F`, for which the Ki in series [1] worked out at 0.73 nM. Besides, the Efficacy is 25% in series [2] and -3% in series [4].
